Test results as given in ChEMBL document CHEMBL4118021, “Studies of TAK1-centered polypharmacology with novel covalent TAK1 inhibitors” (Bioorg Med Chem, 2017).
Each block holds one compound with its values, some of them ahead of it. Active and inactive are the calls of the source. No cut-off for these calls is given here.

What was measured:
[1] = target: Ribosomal protein S6 kinase alpha-6 (Homo sapiens) (UniProt Q9UK32); assay: Inhibition of human RSK4 (1 to 397 residues) expressed in mammalian expression system assessed as enzyme activity at 1 uM by KINOMEScan assay relative to control; parameters: scale not given: the % may be the effect or the level left
How it was run: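 In vitro ATP-site competition binding assay across a panel of 456 kinases, with compound tested at 1 and 10 μM.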

BaF3 = assay: Antiproliferative activity against mouse BA/F3 cells harboring KRAS G12D mutant after 72 hrs by CellTiter-Glo assay; format: functional, cell-based; details: BaF3, 72 h
[2] = target: AP-2 complex subunit alpha-1 (Homo sapiens) (UniProt O95782); assay: Binding affinity to AP2A1 in human NCI-H358 cells at 1 uM by mass spectrometry based pull down assay; format: cell-based
[3] = target: ADP/ATP translocase 2 (Homo sapiens) (UniProt P05141); assay: Binding affinity to SLC25A5 in human NCI-H23 cells at 1 uM by mass spectrometry based pull down assay; format: cell-based
[4] = target: Leucine-rich repeat-containing protein 15 (Homo sapiens) (UniProt Q8TF66); assay: Binding affinity to LRRC15 in human NCI-H23 cells at 1 uM by mass spectrometry based pull down assay; format: cell-based
[5] = target: Phosphoinositide 3-kinase regulatory subunit 4 (Homo sapiens) (UniProt Q99570); assay: Binding affinity to PIK3R4 in human NCI-H23 cells at 1 uM by mass spectrometry based pull down assay; format: cell-based
[6] = target: DnaJ homolog subfamily B member 6 (Homo sapiens) (UniProt O75190); assay: Binding affinity to DNAJB6 in human NCI-H358 cells at 1 uM by mass spectrometry based pull down assay; format: cell-based
[7] = target: Small ribosomal subunit protein uS2 (Homo sapiens) (UniProt P08865); assay: Binding affinity to RPSA in human NCI-H23 cells at 1 uM by mass spectrometry based pull down assay; format: cell-based
[8] = target: T1, Dual specificity mitogen-activated protein kinase kinase 6 (Homo sapiens) (UniProt P52564); assay: Binding affinity to MAP2K6 in human NCI-H358 cells at 1 uM by mass spectrometry based pull down assay; format: cell-based
T1 sequence (whole entry): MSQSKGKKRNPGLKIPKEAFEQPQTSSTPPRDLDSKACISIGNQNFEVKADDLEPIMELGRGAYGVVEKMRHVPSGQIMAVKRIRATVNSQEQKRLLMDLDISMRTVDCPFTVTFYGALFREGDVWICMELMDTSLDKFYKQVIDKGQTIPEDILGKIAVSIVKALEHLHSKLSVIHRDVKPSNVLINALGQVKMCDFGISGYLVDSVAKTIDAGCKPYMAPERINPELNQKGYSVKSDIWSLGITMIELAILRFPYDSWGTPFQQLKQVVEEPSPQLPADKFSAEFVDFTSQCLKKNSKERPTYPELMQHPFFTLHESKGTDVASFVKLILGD

[9] = target: Polyadenylate-binding protein 4 (Homo sapiens) (UniProt Q13310); assay: Binding affinity to PABPC4 in human NCI-H23 cells at 1 uM by mass spectrometry based pull down assay; format: cell-based
Moesin (Homo sapiens) = Moesin (Homo sapiens) (UniProt P26038); assay: Binding affinity to MSN in human NCI-H358 cells at 1 uM by mass spectrometry based pull down assay; format: cell-based
[10] = target: Y-box-binding protein 1 (Homo sapiens) (UniProt P67809); assay: Binding affinity to YBX1 in human NCI-H358 cells at 1 uM by mass spectrometry based pull down assay; format: cell-based
[11] = target: 80S Ribosome (Homo sapiens) (UniProt P08865+P42677+P62753+P15880+P23396+P61247+P62701+P22090+P46782+P62081+P62241+P46781+P46783+P62280+P25398+P62277+P62263+P62841+P62244+P62249+P08708+P62269+P39019+P60866+P63220+P62266+P62847+P62851+P62854+P62979+P62857+P62273+P62861+P39023+P36578+P46777+Q02878+P18124+P62424+P62917+P32969+P27635+P62906+P62913+P30050+P26373+P40429+P50914+P61313+P18621+Q07020+Q02543+P84098+P46778+P35268+P62829+P62750+P83731+P61254+P61353+P46776+P46779+P47914+P62888+P62899+P62910+P49207+P42766+P18077+Q9Y3U8+P83881+P61927+P61513+P63173+P62891+P62945+P05388+P05386); assay: Binding affinity to RPL26 in human NCI-H23 cells at 1 uM by mass spectrometry based pull down assay; format: cell-based
NCI-H23 = assay: Binding affinity to PSMA7 in human NCI-H23 cells at 1 uM by mass spectrometry based pull down assay; format: cell-based
[12] = target: TGF-beta-activated kinase 1 and MAP3K7-binding protein 1 (Homo sapiens) (UniProt Q15750); assay: Binding affinity to TAB1 in human NCI-H358 cells at 1 uM by mass spectrometry based pull down assay; format: cell-based
[13] = target: Monofunctional C1-tetrahydrofolate synthase, mitochondrial (Homo sapiens) (UniProt Q6UB35); assay: Binding affinity to MTHFD1L in human NCI-H358 cells at 1 uM by mass spectrometry based pull down assay; format: cell-based
[14] = target: Aldehyde dehydrogenase family 16 member A1 (Homo sapiens) (UniProt Q8IZ83); assay: Binding affinity to ALDH16A1 in human NCI-H23 cells at 1 uM by mass spectrometry based pull down assay; format: cell-based
How it was run: (§1)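 NCI-H23 or NCI-H358 cells were grown and lysed. Lysates were incubated overnight at 4 °C with 1 μM biotinylated covalent probe or DMSO, then pulled down on streptavidin beads. Proteins were run on polyacrylamide gels and stained with Coomassie. Bands were excised, digested and identified by mass spectrometry.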

[15] = target: Isoleucine--tRNA ligase, cytoplasmic (Homo sapiens) (UniProt P41252); assay: Binding affinity to IARS in human NCI-H358 cells at 1 uM by mass spectrometry based pull down assay; format: cell-based
[16] = target: Alpha-2-HS-glycoprotein (Homo sapiens) (UniProt P02765); assay: Binding affinity to AHSG in human NCI-H358 cells at 1 uM by mass spectrometry based pull down assay; format: cell-based; how it was run: as §1
[17] = target: Tropomyosin alpha-3 chain (Homo sapiens) (UniProt P06753); assay: Binding affinity to TPM3 in human NCI-H358 cells at 1 uM by mass spectrometry based pull down assay; format: cell-based
[18] = target: Glutathione S-transferase kappa 1 (Homo sapiens) (UniProt Q9Y2Q3); assay: Binding affinity to GSTK1 in human NCI-H23 cells at 1 uM by mass spectrometry based pull down assay; format: cell-based
[19] = target: Very-long-chain 3-oxoacyl-CoA reductase (Homo sapiens) (UniProt Q53GQ0); assay: Binding affinity to HSD17B12 in human NCI-H358 cells at 1 uM by mass spectrometry based pull down assay; format: cell-based
[20] = target: RNA-binding protein 3 (Homo sapiens) (UniProt P98179); assay: Binding affinity to RBM3 in human NCI-H23 cells at 1 uM by mass spectrometry based pull down assay; format: cell-based

Very-long-chain 3-oxoacyl-CoA reductase (Homo sapiens), sequence (Q53GQ0 whole entry): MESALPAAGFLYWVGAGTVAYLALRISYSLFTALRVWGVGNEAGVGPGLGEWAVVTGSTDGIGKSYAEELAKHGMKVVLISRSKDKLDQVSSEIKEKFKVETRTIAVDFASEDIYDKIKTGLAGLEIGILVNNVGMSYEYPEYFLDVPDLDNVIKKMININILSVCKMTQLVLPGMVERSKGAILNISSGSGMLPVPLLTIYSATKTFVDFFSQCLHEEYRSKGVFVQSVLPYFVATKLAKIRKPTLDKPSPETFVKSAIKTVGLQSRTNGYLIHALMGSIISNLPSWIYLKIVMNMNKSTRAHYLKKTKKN
Y-box-binding protein 1 (Homo sapiens), sequence (P67809 whole entry): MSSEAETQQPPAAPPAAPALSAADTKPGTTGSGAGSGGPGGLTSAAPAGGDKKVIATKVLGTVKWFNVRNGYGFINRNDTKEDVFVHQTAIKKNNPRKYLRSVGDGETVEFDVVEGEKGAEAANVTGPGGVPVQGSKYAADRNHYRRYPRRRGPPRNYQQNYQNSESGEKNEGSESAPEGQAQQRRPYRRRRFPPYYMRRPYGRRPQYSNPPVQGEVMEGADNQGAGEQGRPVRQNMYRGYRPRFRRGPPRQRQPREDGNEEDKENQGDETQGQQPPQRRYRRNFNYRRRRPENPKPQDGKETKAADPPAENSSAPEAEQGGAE
Polyadenylate-binding protein 4 (Homo sapiens), sequence (Q13310 whole entry): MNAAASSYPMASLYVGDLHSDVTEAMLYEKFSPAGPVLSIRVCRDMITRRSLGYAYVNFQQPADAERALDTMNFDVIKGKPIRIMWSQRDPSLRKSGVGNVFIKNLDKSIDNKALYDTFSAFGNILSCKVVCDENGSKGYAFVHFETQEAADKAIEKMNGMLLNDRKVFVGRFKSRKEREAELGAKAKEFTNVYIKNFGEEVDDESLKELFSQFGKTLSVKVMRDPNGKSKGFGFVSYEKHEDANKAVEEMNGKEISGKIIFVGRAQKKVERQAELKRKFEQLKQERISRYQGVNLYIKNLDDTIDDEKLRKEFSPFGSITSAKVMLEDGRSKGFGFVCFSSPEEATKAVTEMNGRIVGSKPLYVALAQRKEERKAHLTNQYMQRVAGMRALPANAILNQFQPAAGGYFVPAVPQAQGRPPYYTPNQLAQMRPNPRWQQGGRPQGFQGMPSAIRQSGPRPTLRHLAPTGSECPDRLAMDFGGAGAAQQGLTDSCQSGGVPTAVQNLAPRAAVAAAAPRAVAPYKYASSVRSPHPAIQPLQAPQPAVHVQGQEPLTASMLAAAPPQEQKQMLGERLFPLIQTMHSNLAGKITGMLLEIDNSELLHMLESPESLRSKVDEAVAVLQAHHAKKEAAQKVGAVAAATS
Ribosomal protein S6 kinase alpha-6 (Homo sapiens), sequence (Q9UK32 whole entry, the tested form may be a part): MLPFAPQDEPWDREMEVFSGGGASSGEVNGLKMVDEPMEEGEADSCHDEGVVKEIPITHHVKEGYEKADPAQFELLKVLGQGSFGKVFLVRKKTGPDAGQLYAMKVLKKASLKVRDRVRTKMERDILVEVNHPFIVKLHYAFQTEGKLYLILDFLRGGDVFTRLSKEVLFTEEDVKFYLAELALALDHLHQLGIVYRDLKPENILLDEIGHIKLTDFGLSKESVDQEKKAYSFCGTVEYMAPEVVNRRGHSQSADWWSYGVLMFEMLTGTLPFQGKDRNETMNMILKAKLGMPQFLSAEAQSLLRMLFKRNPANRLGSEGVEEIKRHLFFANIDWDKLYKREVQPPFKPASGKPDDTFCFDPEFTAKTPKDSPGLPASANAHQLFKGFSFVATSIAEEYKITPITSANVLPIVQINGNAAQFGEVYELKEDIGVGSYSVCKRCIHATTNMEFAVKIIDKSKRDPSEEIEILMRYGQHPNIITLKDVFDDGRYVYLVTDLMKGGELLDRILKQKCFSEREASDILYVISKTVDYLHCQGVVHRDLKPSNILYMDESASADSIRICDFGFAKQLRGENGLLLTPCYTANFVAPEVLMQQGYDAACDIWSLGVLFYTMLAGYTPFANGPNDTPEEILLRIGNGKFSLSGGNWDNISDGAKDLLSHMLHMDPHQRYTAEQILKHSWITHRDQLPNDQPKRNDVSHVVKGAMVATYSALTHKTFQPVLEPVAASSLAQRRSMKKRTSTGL
Glutathione S-transferase kappa 1 (Homo sapiens), sequence (Q9Y2Q3 whole entry): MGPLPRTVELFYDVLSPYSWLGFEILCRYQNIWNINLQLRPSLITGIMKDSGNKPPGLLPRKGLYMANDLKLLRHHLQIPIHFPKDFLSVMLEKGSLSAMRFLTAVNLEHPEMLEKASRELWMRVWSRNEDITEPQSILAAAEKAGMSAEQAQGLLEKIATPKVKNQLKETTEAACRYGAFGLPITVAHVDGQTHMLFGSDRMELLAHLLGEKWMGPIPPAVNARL
Monofunctional C1-tetrahydrofolate synthase, mitochondrial (Homo sapiens), sequence (Q6UB35 whole entry): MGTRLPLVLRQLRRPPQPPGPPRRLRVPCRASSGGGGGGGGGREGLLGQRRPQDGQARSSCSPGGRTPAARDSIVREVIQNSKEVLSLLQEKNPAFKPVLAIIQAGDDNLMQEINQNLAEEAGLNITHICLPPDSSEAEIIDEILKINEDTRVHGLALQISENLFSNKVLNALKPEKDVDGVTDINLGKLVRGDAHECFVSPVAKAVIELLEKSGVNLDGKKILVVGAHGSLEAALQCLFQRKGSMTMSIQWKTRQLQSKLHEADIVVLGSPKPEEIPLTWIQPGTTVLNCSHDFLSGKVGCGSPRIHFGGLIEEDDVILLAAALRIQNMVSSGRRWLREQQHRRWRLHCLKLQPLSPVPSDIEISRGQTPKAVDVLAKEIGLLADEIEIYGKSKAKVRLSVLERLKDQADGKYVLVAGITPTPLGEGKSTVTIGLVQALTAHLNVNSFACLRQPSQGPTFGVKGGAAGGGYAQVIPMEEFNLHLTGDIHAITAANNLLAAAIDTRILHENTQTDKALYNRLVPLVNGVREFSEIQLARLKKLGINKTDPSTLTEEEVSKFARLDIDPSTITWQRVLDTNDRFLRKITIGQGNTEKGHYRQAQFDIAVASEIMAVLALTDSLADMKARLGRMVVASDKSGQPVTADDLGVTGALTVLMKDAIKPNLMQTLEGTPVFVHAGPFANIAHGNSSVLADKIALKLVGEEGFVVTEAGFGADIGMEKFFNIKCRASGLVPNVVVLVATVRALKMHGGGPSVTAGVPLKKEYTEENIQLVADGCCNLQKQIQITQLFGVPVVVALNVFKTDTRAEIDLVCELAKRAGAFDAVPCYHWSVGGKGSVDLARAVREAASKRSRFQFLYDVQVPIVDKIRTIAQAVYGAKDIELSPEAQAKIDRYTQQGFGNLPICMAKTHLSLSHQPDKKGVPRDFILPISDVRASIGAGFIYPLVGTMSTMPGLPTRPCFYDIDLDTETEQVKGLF
Tropomyosin alpha-3 chain (Homo sapiens), sequence (P06753 whole entry): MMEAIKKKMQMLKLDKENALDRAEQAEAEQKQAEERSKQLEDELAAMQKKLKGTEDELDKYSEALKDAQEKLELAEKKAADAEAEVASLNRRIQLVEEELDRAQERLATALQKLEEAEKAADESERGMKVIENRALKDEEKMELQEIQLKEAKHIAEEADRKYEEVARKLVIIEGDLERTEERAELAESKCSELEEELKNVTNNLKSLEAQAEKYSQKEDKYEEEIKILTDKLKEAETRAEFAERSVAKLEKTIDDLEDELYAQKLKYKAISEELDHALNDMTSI
Aldehyde dehydrogenase family 16 member A1 (Homo sapiens), sequence (Q8IZ83 whole entry): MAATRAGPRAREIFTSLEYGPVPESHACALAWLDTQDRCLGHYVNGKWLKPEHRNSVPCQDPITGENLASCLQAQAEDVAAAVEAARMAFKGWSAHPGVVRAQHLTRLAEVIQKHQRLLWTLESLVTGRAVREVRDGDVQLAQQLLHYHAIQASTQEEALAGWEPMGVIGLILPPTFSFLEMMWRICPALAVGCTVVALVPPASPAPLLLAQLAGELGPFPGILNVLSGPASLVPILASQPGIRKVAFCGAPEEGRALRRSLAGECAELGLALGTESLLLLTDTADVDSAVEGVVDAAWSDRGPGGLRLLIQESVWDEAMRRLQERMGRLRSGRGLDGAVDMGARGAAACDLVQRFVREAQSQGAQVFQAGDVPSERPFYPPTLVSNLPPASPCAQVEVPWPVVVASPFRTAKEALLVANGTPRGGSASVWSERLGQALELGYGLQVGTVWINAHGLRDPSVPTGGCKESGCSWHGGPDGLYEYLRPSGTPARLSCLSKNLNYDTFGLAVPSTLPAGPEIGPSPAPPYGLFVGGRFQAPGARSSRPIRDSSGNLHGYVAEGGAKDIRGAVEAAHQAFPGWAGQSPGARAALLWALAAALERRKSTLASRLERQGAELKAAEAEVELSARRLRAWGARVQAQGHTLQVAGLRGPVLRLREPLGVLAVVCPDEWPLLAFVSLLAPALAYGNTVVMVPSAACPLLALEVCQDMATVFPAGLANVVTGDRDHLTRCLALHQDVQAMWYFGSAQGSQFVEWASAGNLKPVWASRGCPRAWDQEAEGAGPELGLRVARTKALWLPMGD
Moesin (Homo sapiens), sequence (P26038 whole entry): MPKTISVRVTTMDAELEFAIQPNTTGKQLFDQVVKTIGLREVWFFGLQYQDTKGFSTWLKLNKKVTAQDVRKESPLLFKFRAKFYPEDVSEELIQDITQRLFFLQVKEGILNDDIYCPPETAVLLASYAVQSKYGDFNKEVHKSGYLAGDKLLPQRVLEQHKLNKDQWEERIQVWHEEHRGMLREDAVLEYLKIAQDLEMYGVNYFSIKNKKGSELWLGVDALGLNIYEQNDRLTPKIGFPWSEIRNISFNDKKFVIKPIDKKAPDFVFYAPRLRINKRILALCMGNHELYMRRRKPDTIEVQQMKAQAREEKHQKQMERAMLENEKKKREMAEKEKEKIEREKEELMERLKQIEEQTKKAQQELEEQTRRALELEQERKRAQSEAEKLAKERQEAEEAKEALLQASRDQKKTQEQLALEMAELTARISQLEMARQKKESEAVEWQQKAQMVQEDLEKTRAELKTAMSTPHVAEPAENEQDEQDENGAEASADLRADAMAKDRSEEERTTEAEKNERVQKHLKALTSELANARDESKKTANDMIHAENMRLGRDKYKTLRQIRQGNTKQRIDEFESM

SMILES: COc1cc(O)c2c(c1)/C=C/C[C@H](O)[C@H](O)C(=O)/C=C\C[C@H](C)OC2=O
- Activity [1]: 34%
- IC50 (BaF3): 4 nM

- Activity [2]: Active
- Activity [3]: Active
- Activity [4]: Active
- Activity [5]: Active
- Activity [6]: Active
- Activity [7]: Active
- Activity [8]: Active
- Activity [9]: Active
- Activity (Moesin (Homo sapiens)): Active
- Activity [10]: Active
- Activity [11]: Active
- Activity [12]: Active
- Activity [13]: Active
- Activity [14]: Active
- Activity [15]: Active
- Activity [16]: Active
- Activity [17]: Active
- Activity [18]: Active
- Activity [19]: Active
- Activity [20]: Active
SMILES: C=CC(=O)Nc1ccccc1Nc1nc(Nc2ccc(N3CCN(CCOCCOCCOCCNC(=O)CCCC[C@@H]4SC[C@@H]5NC(=O)N[C@@H]54)CC3)cc2)ncc1Cl
- Activity (NCI-H23): Active
